Assay outcomes: PubChem BioAssay, several laboratories
Compounds with a hit are over-represented: about 12% of the library has one in this group of screens.
bCat nuc transl = beta-catenin nuclear translocation modulation; HeLa beta-catenin nuclear translocation, immunofluorescence imaging; nuclear translocation activity, % at 5 µM; actives 0.3% (n = 190,000); AID 1665;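 active = nuclear translocation activity above 50% at 5 µM, with a well cell count of 50 or more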;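 note: per-cell ratio of nuclear to cytoplasmic median beta-catenin stain intensity; plate controls were DMSO negative control for no effect and GSK-3 inhibitor IX positive control for full effect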
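Test system: human HeLa cell line; Doses: 5 µM primary, 0.02–20 µM confirmation; Incubation: 24 h compound exposure, 37°C; Detection: beta-catenin immunofluorescence imaging with DAPI; Read-out: beta-catenin nuclear/cytoplasmic ratio, % activation.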
Lmaj promast = reduces viability of Leishmania major promastigotes; resazurin fluorescence viability; inhibition, % at 10 µM; actives 9% (n = 200,000); AID 1063; in the data active = inhibition above about 50%;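 note: promastigotes grown with compound for 44 hours at 28 °C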
Autophagy mod = autophagy modulation, high-content screen; actives 0.98% (n = 190,000); calls only at 10 µM (by protocol); MEF GFP-LC3 puncta imaging; test concentration mostly 10 µM;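 active = percentage of spot-positive cells more than 3 SD above its plate mean, without a fluorescence outlier flag or 80% toxicity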;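 note: spot-positive cell cutoff set from DMSO-treated cells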
MT stabilize HCS = microtubule stabilization, imaging screen; HeLa tubulin immunostaining HCS, 24 h; share of cells brighter than vehicle mean+2SD; % tubulin-high responders, % at 10 µM; actives 0.83% (n = 200,000); AID 2205;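 active = plate Z-score above 3 for both tubulin-high and condensed-nucleus cell shares, with cell loss under 80%, at 10 µM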;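 note: anti alpha tubulin signal scored within the nucleus-defined area of each cell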
Dynein transport = dynein cargo transport inhibition; 3617.4 mouse cells, GR-EGFP nuclear translocation imaging; test concentration mostly 20 µM; stimulated with dexamethasone, 1 µM; stronger effect = lower value; z-score, hits read low; actives 0.47% (n = 220,000); AID 1381;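 active = plate z-score of nuclear minus cytoplasmic receptor signal below a set negative limit, without overly bright fluorescence or cell loss, cut at about -3.5 in these data, passing the limit was not always enough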;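 note: z-score of nuclear minus cytoplasmic ring GR-EGFP intensity difference per well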
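Buffer or medium: tet-free, stripped-serum medium; Also added: dexamethasone, 1.0 µM final; Technique: high-content fluorescence imaging after fixation; Times: 48 h induction, 1 h compound, 30 min dex at 37 °C; Read-out: per-cell GR-EGFP intensity, nucleus versus surrounding cytoplasmic ring, well-averaged.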
CHOP inh = blocks CHOP induction under ER stress. AID 2732. actives 3.8% (n = 220,000). CHO-K1 CHOP-promoter luciferase, tunicamycin-induced, 15-18 h. inhibition, % at 10 µM;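 active = compounds that reduced the stress-induced luciferase reporter signal by more than about 70% of percent inhibition, limit read from the data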;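 note: 0% = tunicamycin plus vehicle and 100% = wells without tunicamycin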
Active calls of the source: *; i = inactive; / = not tested or not shown; + = active, no number.

SMILES	bCat nuc transl	Lmaj promast	Autophagy mod	MT stabilize HCS	Dynein transport	CHOP inh
Oc1cc(-n2cccn2)c(O)cc1-n1cccn1	-3	/	/	/	-0.69	-3
FC(F)(F)c1cc(-c2ccco2)nc(NCc2cccnc2)n1	61*	7	i	6	0.15	21
CC1=C(OC(=O)c2ccccc2)C(C)(C)C(c2ccc(Br)cc2)OC1=O (centres undefined)	1	0	i	1	-0.018	91*
CC(=O)Nc1ccc(C(C#N)c2ccccc2)cc1 (centres undefined)	1	-5	i	3	0.6	-10
O=C(Nc1nnc(-c2ccc(Cl)cc2)o1)C1=COCCO1	-3	54*	i	2	2.1	-8
COC(=O)c1ccc(N2CCCCC2)c(NS(=O)(=O)c2ccc(C)cc2)c1	-2	97*	i	2	-1.4	20
NS(=O)(=O)c1ccc(O)c(NC(=O)c2ccc([N+](=O)[O-])o2)c1	0	/	/	/	-0.026	-8
CN1CCN(C(=O)CCn2nc(-c3ccccc3)c3ccccc3c2=O)CC1	1	54*	i	4	1.2	-6
CC1CN(C2CCN(S(=O)(=O)c3ccccc3)CC2)CC(C)O1 (centres undefined)	-1	81*	i	3	0.33	12
CCOC(=O)c1sc(C)c2c1NC(C)(c1cccs1)NC2=O (centres undefined)	0	10	i	7	1.7	36
O=C(Nc1ccc(Cl)c(-c2nc3ccccc3[nH]2)c1)c1ccc2c(c1)OCO2	-1	9	i	2	2	64
CC(C)NC(=O)C1CCN(C2CCN(Cc3ccc4cccc(F)c4n3)CC2)CC1	2	73*	i	4	4.5	18
O=C(CCCO)c1ccc2c(c1)OCCO2	-2	-1	i	2	-0.62	3
COc1ccc(CN2CCCC(CNC(=O)c3ccc(F)cc3)C2)c(C)c1C (centres undefined)	-1	80*	i	1	-1	6
Cn1cnnc1SCc1ccc(C(=O)N=Nc2c(O)n(C)c3ccccc23)cc1	-1	2	i	3	-0.6	46
O=C(c1cnn2c(C(F)(F)F)cc(-c3cccs3)nc12)N1CCN(Cc2ccccc2)CC1	-2	30	i	2	-0.66	70*
COC(=O)c1[nH]c(C)c(/C(O)=C2\C(=O)C(=O)N(CCN3CCOCC3)C2c2ccc(C)o2)c1C (centres undefined)	0	/	/	/	-0.37	-7
CCN(Cc1ccccc1)C(c1cccs1)c1nnnn1C1CCCCC1 (centres undefined)	-7	31	i	4	-1.6	31
COc1ccc(Cc2noc(-c3ccc([N+](=O)[O-])cc3)n2)cc1OC	1	/	/	/	0.32	14
Cc1cc2cc(C)c3nnc(SCC(=O)N4CCc5ccccc54)n3c2cc1C	/	-2	i	1	0.28	-26
CCc1ccc(C2c3[nH]c4ccccc4c3CCN2C(=O)c2cc(C)nn2C)cc1 (centres undefined)	2	60*	i	6	2.1	6
CC(C)C(NS(=O)(=O)c1cccc2nsnc12)C(=O)NCc1ccco1 (centres undefined)	0	/	/	/	1.7	0
CCN1CCN(CC(=O)c2c[nH]c3ccccc23)CC1	-2	-4	i	2	0.38	14
CCN(CC)CCNc1cc(C)nc2c1C(=O)C(=O)C=C2N1CCCCC1	2	101*	i	3	-1.5	-3
c1ccc(CNc2nc(N3CCN(Cc4ccccc4)CC3)nc3ccccc23)cc1	4	/	/	/	-0.45	70
SMILES	bCat nuc transl	Lmaj promast	Autophagy mod	MT stabilize HCS	Dynein transport	CHOP inh
COc1cccc(OCC(O)CN2CCN(c3ccc(Cl)cc3)CC2)c1 (centres undefined)	-1	/	/	/	-0.005	30
Cc1nc2ccc3nc(NC(=O)C4COc5ccccc5O4)sc3c2s1 (centres undefined)	-2	11	i	3	-0.57	-12
CCOC(=O)c1c(NC(=O)c2ccc(C)cc2)sc2c1CC(C)(C)OC2	-6	61*	i	1	-0.48	26
CCCCN(C)CCNC(=O)CCNC(=O)Cn1ccc2ccccc2c1=O	-1	-10	i	3	-0.13	26
CC1=NN(c2ccccc2)C(=O)/C1=C\c1cn(CCC#N)nc1-c1ccc(Cl)cc1	0	21	i	3	1.2	32
CC(NC(=O)c1ccco1)C(=O)OCC(=O)c1ccc(Cl)s1 (centres undefined)	-3	0	i	2	0.082	11
O=C(Nc1sc2c(c1-c1nc3ccccc3[nH]1)CCCC2)C1CCCC1	0	88*	i	3	-0.22	10
O=C(CSc1nnc(Cc2cccs2)n1C1CCCCC1)N1CCCc2ccccc21	-8	95*	i	2	0.33	41
CC(=O)Nc1ncc(Cc2cccc(Cl)c2Cl)s1	0	4	i	4	-0.5	10
Cc1ccc(S(=O)(=O)N(C)c2ccc(C(=O)N3CCN(Cc4ccc5c(c4)OCO5)CC3)cc2)cc1	/	100*	i	1	0.11	22
O=C(O)CC1(CC(=O)NCc2csc(-c3cccs3)n2)CCCCC1	0	/	/	/	0.78	-2
CCC(C)Sc1nnc(CNC(=O)C23CC4CC(CC(C4)C2)C3)n1C1CCCCC1 (centres undefined)	-3	21	i	3	-1.1	95*
OCCCCNCc1ccc(OCc2ccc(Cl)cc2)cc1	6	100*	i	4	-0.25	35
CCc1ccn2cc(-c3ccc4c(c3)OCO4)nc2c1	0	/	/	/	-0.71	78*
CCOC(=O)c1ccc(NC(=S)N(CCCN2CCCC(C)C2)Cc2ccco2)cc1 (centres undefined)	0	99*	i	2	-0.2	13
Cc1ccc2nc(-c3ccc(NC(=O)CN4C(=O)c5ccccc5C4=O)cc3)sc2c1	2	-8	i	6	-0.33	26
COc1cc(NC(=O)CCCC(=O)OCC(F)(F)C(F)F)nc(OC)n1	0	26	i	4	0.79	12
Oc1ccccc1-c1nc(N2CCCC2)c2ccccc2n1	/	0	i	i	0.32	16
COc1ccccc1OCC(=O)NNC(=O)c1c(-c2ccccc2Cl)noc1C	0	-2	i	1	-0.37	-1
CCc1cc2c(=O)c(-c3cnn(-c4ccccc4)c3)c(C)oc2cc1OCC(=O)Nc1ccc(F)c(F)c1	/	53*	i	5	-0.55	86*
C=CCNc1ncnc2c1cnn2-c1ccc(Cl)cc1	-2	-3	i	5	0.48	25
COC(=O)c1ccccc1Sc1ncnc2onc(C)c12	-4	57*	i	2	-2.3	-41
Cc1ccc(NS(=O)(=O)c2ccc(OCC(=O)Nc3cccc([N+](=O)[O-])c3)c(C)c2)cc1	/	100*	i	4	0.27	55
Clc1cccc(-c2ccnc3nc(-n4cccc4)nn23)c1	2	-8	i	2	-0.17	76*
